Assay outcomes (PubChem BioAssay)
Most compounds without a hit are left out; they make up all but 3.4% or so of the library.
Runt-SMMHC FRET = inhibitors of human RUNX1 Runt domain binding to CBFb-SMMHC; Q01196+Q13951; Cerulean-Runt/Venus-CBFb-SMMHC FRET ratio 530/480, 1 h; inhibition, % at 20 µM; 220,000 compounds, 0.74% hits;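 active = mean inhibition across duplicate retests at 20 µM reaching about 50%, limit read from the data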;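 also: 0% = DMSO wells and 100% = wells with excess untagged CBFb-SMMHC; inhibitors lower the FRET ratio by blocking Runt binding to CBFb-SMMHC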
Target sequence (Q01196 whole entry, looked up, the tested form may be a part): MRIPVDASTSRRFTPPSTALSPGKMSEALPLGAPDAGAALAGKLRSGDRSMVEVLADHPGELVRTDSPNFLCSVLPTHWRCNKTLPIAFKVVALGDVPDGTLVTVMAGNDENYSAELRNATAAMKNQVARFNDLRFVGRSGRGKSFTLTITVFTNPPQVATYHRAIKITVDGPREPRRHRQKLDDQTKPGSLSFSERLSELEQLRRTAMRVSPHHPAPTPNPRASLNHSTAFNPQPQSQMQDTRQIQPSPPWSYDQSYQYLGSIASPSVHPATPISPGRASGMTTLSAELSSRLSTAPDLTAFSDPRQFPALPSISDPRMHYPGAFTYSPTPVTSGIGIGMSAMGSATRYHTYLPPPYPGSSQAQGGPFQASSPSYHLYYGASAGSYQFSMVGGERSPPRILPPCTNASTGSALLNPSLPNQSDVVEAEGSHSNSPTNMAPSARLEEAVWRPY
Target sequence (Q13951 whole entry, looked up, the tested form may be a part): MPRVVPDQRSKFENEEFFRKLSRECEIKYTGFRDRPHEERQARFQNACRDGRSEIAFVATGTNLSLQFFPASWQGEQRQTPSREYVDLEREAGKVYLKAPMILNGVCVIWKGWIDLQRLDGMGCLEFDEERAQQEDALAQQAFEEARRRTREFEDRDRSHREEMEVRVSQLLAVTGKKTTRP
Runt-CBFb FRET = blocks binding of human RUNX1 Runt domain to CBFb; Cerulean-Runt/Venus-CBFb FRET ratio 530/480, 1 h; inhibition, % at 20 µM; 220,000 compounds, 0.46% hits;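 active = inhibition over about 50% at 20 µM in the single-dose screen, limit read from the data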;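 also: 0% = DMSO wells and 100% = excess unlabeled CBFb competitor control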
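Measured by: fluorescence energy transfer, 422 nm excitation, 530/480 nm emission; test system: Cerulean-tagged RUNX1 Runt domain (FRET donor) fusion protein; buffer or medium: Tris pH 7.5 buffer with BSA; compound: one dose, 20 µM compound, 1% DMSO; times: two 1 h room-temperature incubations shielded from light; benchmarks: unlabeled CBFb 5 µM, positive control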
PHOSPHO1 inh = blocks human PHOSPHO1 phosphatase activity; recombinant PHOSPHO1, absorbance phosphatase assay; AID 1565; 290,000 compounds, 1.1% hits; inhibition, % at 13.3 µM; Q8TCT1; in the data active = inhibition above about 60%
RanGTP-Imp inh = disruptors of Ran-importin-beta complex formation – biochemical, FRET, CFP-Ran, YFP-importin-beta, homogeneous, primary screen | cell-free CFP-Ran/YFP-importin-beta FRET ratio | inhibition, % (test concentration not listed) | 300,000 compounds, 1.1% hits;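 active = more than half of the replicate wells show a fall in the fluorescence ratio signal beyond about 16%, limit read from the data, passing the limit was not always enough; inconclusive = exactly half of the replicate wells pass the set limit; inactive = fewer than half of replicates pass the limit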;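 also: 0% = DMSO wells and 100% = Ran loaded with GDP instead of GTP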
Wee1 degr inh = human Wee1 degradation inhibition, primary screen. P30291. HeLa Luc-Wee1K328M stability, luciferase luminescence; 100% = proteasome inhibitor MG132 effect. reporter increase, % at 5 µM. 220,000 compounds, 1.2% hits. AID 1321;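 active = activation above the mean of all tested compounds plus 3 SD, set per screening run, cut at about 8.8% in these data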;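 also: cells exposed to compound for 20 h before luminescence read; 0% = DMSO alone and 100% = MG132 at 30 µM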
Efa HMGR inh = E. faecalis class II HMG-CoA reductase inhibition; 190,000 compounds, 0.41% hits; AID 1066; purified E. faecalis HMGR, NADPH absorbance 340 nm kinetic; inhibition, % at 10 µM;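 active = inhibition above a set limit, the median over all tested compounds plus 3 SD, cut at about 9.5% in these data; inconclusive = no clear call, values can overlap the other calls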;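 also: enzyme runs in reverse so mevalonate oxidation gives rising NADPH absorbance; 0% = complete reaction with DMSO and 100% = background rate lacking mevalonate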
An asterisk follows results filed as active; ? = inconclusive; . = no result given; ! = not active in a repeat.

SMILES | Runt-SMMHC FRET | Runt-CBFb FRET | PHOSPHO1 inh | RanGTP-Imp inh | Wee1 degr inh | Efa HMGR inh
CN(C)CCOC(c1ccccc1)c1ccccc1 | -1 | 2 | . | ? | -4 | 18*!
O=C(CNC(=O)c1ccc(Br)o1)Nc1ncccc1O | . | . | . | 5 | . | .
N#CC12COC3(CCCCC3C1(C#N)C#N)OC2=N (stereo unspecified) | 18 | 1 | 8 | 33* | 2 | .
O=C(NCCCNC(=O)C(F)(F)C(F)F)C(F)(F)C(F)F | 3 | -1 | 18 | 29* | -3 | 1
N/C(=N\OC(=O)CN1C(=O)c2ccccc2C1=O)c1ccc(Br)cc1 | -4 | -3 | 30 | 9 | 0 | 13*
O=C(N/C(=C/c1cccs1)C(=O)N1CCOCC1)c1cccs1 | -3 | -1 | 60* | 2 | -1 | 4
O=C(Nc1ccc(N2CCN(C(=O)c3ccco3)CC2)c(Cl)c1)c1cccnc1 | -1 | -1 | -169 | 2 | 2 | -7
Cc1nnc(SCc2cc([N+](=O)[O-])cc3c2OCOC3)n(N)c1=O | 1 | -3 | 20 | 8 | -2 | -2
CCOc1ccc(N2C(=O)Nc3ccccc3C2(O)C(=O)NCc2ccc3c(c2)OCO3)cc1 (stereo unspecified) | 1 | 1 | 28 | ? | -4 | -2
O=C1C2C3C=CC(C2C(=O)N1c1ccc(O)cc1)C1C2C(=O)N(c4ccc(O)cc4)C(=O)C2C31 (stereo unspecified) | -1 | 1 | 19 | 2 | 0 | .
O=C(NCc1cn2ccccc2n1)C1CCC(=O)N(Cc2ccccc2F)C1 (stereo unspecified) | . | . | 38 | 0 | . | .
CCN1CC=C2C(C#N)=C(N)C(C#N)(C#N)C(CCc3ccccc3)C2C1 (stereo unspecified) | 38 | 108* | -6 | . | 2 | -2
CC(NC(=O)COC(=O)c1ccc([N+](=O)[O-])s1)c1ccccc1 (stereo unspecified) | 2 | -1 | -7 | -3 | 8.9* | -9
O=c1oc2ccccc2c2oc3cc(O)c(O)cc3c12 | -67 | -4 | 4 | 2 | 2 | .
CCOC(=O)c1ccc2[nH]c3c(c2c1)CCCC3O (stereo unspecified) | 2 | 0 | 28 | 2 | -1 | -8
COc1ccc(C2OC34CCCCC3C(C#N)(C#N)C2(C#N)C(=N)O4)cc1 (stereo unspecified) | 77* | 32 | 13 | 43* | -3 | 1
COc1ccc(N(Cc2cc3cccc(C)c3[nH]c2=O)S(=O)(=O)c2ccc(OC)cc2)cc1 | . | . | 20 | 1 | . | .
O=C(Nn1c(O)c(C=C2N=c3ccccc3=N2)sc1=S)c1ccccc1 | -13 | 2 | 86* | -2 | -2 | -1
CC(=O)N1CCN(S(=O)(=O)c2cccc(C(=O)Nc3ccc(F)c(F)c3)c2)CC1 | . | . | 49 | 0 | . | .
O=C(c1ccc([N+](=O)[O-])cc1)N1CCSC1c1ccccc1Cl (stereo unspecified) | -3 | 1 | 43 | -1 | -2 | 11*
c1ccc2sc(SN3CCOCC3)nc2c1 | 2 | 3 | 66* | 5 | -4 | -8
CCOC(=O)/C(C#N)=C1\Nc2ccccc2N=C1N(CC(C)C)CC(C)C | -19 | 28 | 25 | 30* | 6 | -3
c1ccc2c(NCCCN3CCOCC3)c3ccccc3nc2c1 | 92* | 99* | 29 | . | 0 | -9
CC(C)c1ccc(/C=C2\SC(=S)N(CCC(=O)N3CCCCC3CCO)C2=O)cc1 (stereo unspecified) | . | . | 17 | 0 | . | .
CC1CN(S(=O)(=O)c2cccc(C(=O)OCC(=O)Nc3ccc4c(c3)OCO4)c2)CC(C)O1 (stereo unspecified) | -1 | 4 | 62* | . | 0 | -1
SMILES | Runt-SMMHC FRET | Runt-CBFb FRET | PHOSPHO1 inh | RanGTP-Imp inh | Wee1 degr inh | Efa HMGR inh
CCC(CC)COC(=O)C1=C(C)NC(=O)NC1c1ccc(N(C)C)cc1 (stereo unspecified) | . | . | 25 | 16* | . | .
CN1CC=C2C(C#N)=C(N)C(C#N)(C#N)C(c3cccc(Cl)c3Cl)C2C1 (stereo unspecified) | 62* | 31 | 51 | 37* | 1 | 1
COc1ccc(/C=N/Nc2cc(N3CCCC3)nc(N3CCCC3)n2)cc1 | -3 | 1 | -5 | 60* | 0 | -5
CC1C2(C)OC(=N)C(C#N)(C(C)O2)C1(C#N)C#N (stereo unspecified) | 52* | 101* | 11 | 22* | -1 | .
CN1C(=O)N(C)c2ccc(C=O)c3cccc1c23 | 92* | 59* | 13 | -6 | -1 | -2
CCOC(=O)c1ccc(N(C(=O)c2cnccn2)C(C(=O)NC2CCCCC2)c2cn(C)nc2C)cc1 (stereo unspecified) | -10 | -2 | 32 | 6 | 5 | 15*
CN=Cc1sc2ccccc2c1O | 54 | 28 | 24 | 13 | 1 | -4
COC(=O)CNC(=O)C1CCC(CNS(=O)(=O)c2cccc3nsnc23)CC1 (stereo unspecified) | . | . | 26 | 0 | . | .
CCN(C(=O)COC(=O)c1cc(-c2ccccc2)nc2ccc(Br)cc12)C1CCS(=O)(=O)C1 (stereo unspecified) | -4 | -5 | -6 | -2 | 9.2* | 1
Cc1cc(C)c(OCC(=O)OCCNC(=O)c2cccnc2)c(C)c1 | 2 | 7 | -16 | ? | -1 | -5
CCOC(=O)c1ccccc1NC(=O)C(C)Oc1ccccc1 (stereo unspecified) | -2 | 0 | 7 | 2 | 9.7* | -14
CCN1C(=O)N/C(=C/c2ccc(Sc3ccc(C)cc3)o2)C1=O | 19 | 5 | 6 | 23* | 2 | -9
CCOC(=O)C1=C(C)NC(=O)NC1c1ccc(N(C)C)cc1 (stereo unspecified) | 3 | 1 | 29 | 0 | -2 | -4
O=[N+]([O-])c1cccc(/C=N/Nc2ccccn2)c1 | -1 | -1 | 27 | 4 | 1 | 1
CC(=O)N1CC=C2C(C#N)=C(N)C(C#N)(C#N)[C@H](c3ccoc3)[C@H]2C1 | 10 | 8 | 0 | -4 | 0 | -9
c1ccc(CSc2nnc(Cc3ccccc3)o2)cc1 | -2 | 1 | 38 | 0 | -1 | -4
O=C(Nc1ccc(C(F)(F)F)cc1)c1csc(-c2ccncc2)n1 | 1 | -8 | 64* | -1 | 5 | 2
Cc1cc(C)cc(-n2ccn(CC(=O)NCCc3ccccc3)c(=O)c2=O)c1 | . | . | 36 | 2 | . | .
CCOC(=O)C1CCCc2c1[nH]c1c(C(N)=O)cccc21 (stereo unspecified) | 4 | 1 | -1 | 25* | 6 | -1
Oc1c(C=Nc2ccc(Cl)cn2)sc2ccccc12 | -11 | 22 | 6 | ? | 0 | .
CC1(C)CC(=O)C(C=Nc2cccnc2)=C(O)C1 | 1 | 2 | -30 | 4 | -1 | 2
